Here are results for eight compounds from PMC8266240 (Journal of Enzyme Inhibition and Medicinal Chemistry, 2021).

Peptide text beside a SMILES is read from it. * marks the point of attachment. Cbz = O=C(OCc1ccccc1)*; CH2F = FC*

In this experiment the test system is HeLa cells. Description: Effect of inhibitors/activators on 12A-induced vacuolization in HeLa cells. The settings on record: pre- or co-treated with 12A, 8 h. The experiment is classed as cell-based, human. Put shortly:
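HeLa cells, alone or with the vacuolization-inducing test compound, were exposed to modulators for 8 h: pan-caspase inhibitor Z-VAD-FMK, autophagy inhibitors 3-MA and LY294002, autophagy activator rapamycin, bafilomycin A1, cycloheximide, ERK1/2 inhibitor PD98059 and JNK inhibitor SP600125. Some inhibitors were given as a 2 h pre-treatment before the test compound. Vacuoles were assessed by microscopy imaging.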
Take `COC(=O)C[C@H](NC(=O)[C@H](C)NC(=O)[C@@H](NC(=O)OCc1ccccc1)C(C)C)C(=O)CF` [Z-VAD-FMK] (Cbz-Val-Ala-Asp(OMe)-CH2F): the “effect on 12A-induced vacuolization” value was “not inhibited”.

In the case of `Oc1c2ccccc2c2c3c(cccc13)N=N2` [SP600125], the “effect on 12A-induced vacuolization” value is reported as “significantly decreased”.

Turning to `O=c1cc(N2CCOCC2)oc2c(-c3ccccc3)cccc12` [LY294002], the “effect on 12A-induced vacuolization” value is recorded as “did not decrease”.

Take `CO[C@H]1C[C@@H]2CC[C@@H](C)[C@@](O)(O2)C(=O)C(=O)N2CCCC[C@H]2C(=O)O[C@H]([C@H](C)C[C@@H]2CC[C@@H](O)[C@H](OC)C2)CC(=O)[C@H](C)/C=C(\C)[C@@H](O)[C@@H](OC)C(=O)[C@H](C)C[C@H](C)/C=C/C=C/C=C/1C` [rapamycin]: the “effect on 12A-induced vacuolization” value is given as “failed to promote”.

In the case of `Cn1cnc(N)c2ncnc1-2` [3-methyladenine], the “effect on 12A-induced vacuolization” value was “did not decrease”.

Consider `CO/C1=C\C(C)=C\[C@@H](C)[C@@H](O)[C@@H](C)C/C(C)=C/C=C/[C@H](OC)[C@@H]([C@@H](C)[C@@H](O)[C@H](C)[C@@]2(O)C[C@@H](O)[C@H](C)[C@@H](C(C)C)O2)OC1=O` [Baf-A1, Bafilomycin A1], for which the “effect on 12A-induced vacuolization” value is recorded as “dramatically blocked the formation of vacuoles”.

For `COc1cccc(-c2cc(=O)c3ccccc3o2)c1N` [PD98059], the “effect on 12A-induced vacuolization” value was “significantly decreased”.

In the case of `C[C@@H]1C[C@@H]([C@H](O)CC2CC(=O)NC(=O)C2)C(=O)[C@@H](C)C1` [CHX, Cycloheximide], the “effect on 12A-induced vacuolization” value was “dramatically blocked the formation of vacuoles”.
